Screens: PubChem, several laboratories
Shown are actives, neighbours in structure and some others; about 2.6% of the full set was active somewhere.
TNAP act hi DEA – TNAP activators at high phosphate acceptor level, primary screen, biochemical, luminescence, uHTS. Alkaline phosphatase, tissue-nonspecific isozyme (Homo sapiens), P05186. 200,000 tested, under 10 active. activation factor at 20 µM. purified TNAP, CDP-star luminescence, 1 M DEA, 30 min; stronger effect = higher value; 0 = EDTA background, 1 = DMSO-only activity;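 active means activation factor at least 2 at 20 µM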
Target sequence (P05186 whole entry, looked up): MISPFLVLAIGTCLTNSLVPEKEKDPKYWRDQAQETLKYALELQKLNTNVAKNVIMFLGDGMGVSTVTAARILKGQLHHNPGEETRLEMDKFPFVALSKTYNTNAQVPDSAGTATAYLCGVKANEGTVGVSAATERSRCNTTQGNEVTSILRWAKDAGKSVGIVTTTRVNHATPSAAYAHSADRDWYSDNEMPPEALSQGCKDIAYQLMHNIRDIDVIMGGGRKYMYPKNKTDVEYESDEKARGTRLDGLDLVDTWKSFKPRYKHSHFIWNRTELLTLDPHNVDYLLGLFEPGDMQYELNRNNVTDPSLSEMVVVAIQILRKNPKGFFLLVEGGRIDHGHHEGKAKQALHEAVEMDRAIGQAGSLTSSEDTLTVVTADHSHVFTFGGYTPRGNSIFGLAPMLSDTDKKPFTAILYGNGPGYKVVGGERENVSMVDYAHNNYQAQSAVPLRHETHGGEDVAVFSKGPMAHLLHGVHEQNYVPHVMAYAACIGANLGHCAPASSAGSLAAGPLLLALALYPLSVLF
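Test system – human TNAP · Doses – 20 µM single point · Incubation – 30 min, room temperature · Signal – luminescent substrate turnover signal · Read-out basis – activation factor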
TNAP inh noacc – human TNAP enzyme inhibitors, primary screen, biochemical, luminescent, no phosphate acceptor, uHTS | Alkaline phosphatase, tissue-nonspecific isozyme (Homo sapiens), P05186 | purified TNAP, CDP-star luminescence, 30 min | inhibition, % at 20 µM | 200,000 compounds, 0.26% hits;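 active means tissue-nonspecific alkaline phosphatase inhibition above about 50% at 20 µM in the single-dose screen, limit read from the data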
WT yeast gro inh – growth inhibition of WT strain, primary screen, mitochondrial fusion inhibitor project, WT and mutant strains, chemical genetic; AID 1362, 2008; 190,000 compounds, 2.1% hits; inhibition, % at 10 µM; mitochondrial fusion phenotypic screen; in the data active means inhibition above about 58%; tested in S. cerevisiae
TNAP inh hiacc – human TNAP enzyme inhibitors, primary screen, biochemical, luminescent, high phosphate acceptor level, uHTS | inhibition, % at 20 µM | Alkaline phosphatase, tissue-nonspecific isozyme (Homo sapiens), P05186 | 200,000 compounds, 0.03% hits | purified TNAP, CDP-star luminescence, 1 M DEA | AID 1135, 2008;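 active means over 50% inhibition of tissue-nonspecific alkaline phosphatase at 20 µM in the single-dose screen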
Arbovirus inh – antivirals against arbovirus infection, primary screen, cell-based, full library, 10K replicate subset; AID 1251, 2008; inhibition, % at 10 µM; 200,000 compounds, 0.37% hits; arbovirus infection cell-based antiviral screen; in the data active means inhibition above about 30%
Of the large screens only hits and unclear results are named; the others gave an inactive call.

O=C1CN(C(=O)COC(=O)c2cccc(OCc3ccccc3)c2)c2ccccc2N1	none
O=C(O)CCCC(=O)Nc1nc2n(n1)C(c1ccc(F)cc1)CC(c1ccc(Cl)cc1)N2 (stereo not given)	Arbovirus inh 39
Cc1ccc(NC(=O)CN(C)CC(=O)Nc2ccc(N3CCOCC3)cc2)c([N+](=O)[O-])c1	none
O=C(NCCOc1ccc(Cl)cc1)c1ccc2ccccc2n1	WT yeast gro inh 62
COc1ccc(S(=O)(=O)N2CCC(C(=O)N3CCCCC3)CC2)cc1OC	WT yeast gro inh 61.1
Clc1ccc(-c2csc3ncnc(N4CCc5ccccc5C4)c23)cc1	WT yeast gro inh 65
CCOC1(OCC)C(c2ccc(Cl)cc2)C(C#N)(C#N)C1(OCC)OCC (stereo not given)	WT yeast gro inh 65
CC1Cc2ccccc2N1S(=O)(=O)c1cccc(C(=O)N2CCN(c3ncccn3)CC2)c1 (stereo not given)	Arbovirus inh 38
Cc1ccc(C(=O)N2CCN(c3ccc(C(F)(F)F)cn3)CC2)cc1	none
S=C(NCc1ccco1)N1CCN(c2ccccc2Cl)CC1	WT yeast gro inh 72
CCc1nc2nc(C)cc(Nc3cccc(C(F)(F)F)c3)n2n1	none
COc1cc(OC)nc(Oc2ccccc2C(=O)Oc2ccc(Cl)cc2)n1	WT yeast gro inh 68
N#CC1=C(N)C2=CCCC[C@H]2[C@H](c2ccccc2)C1(C#N)C#N	none
Cc1ccccc1N1CCN(c2ncnc3scc(-c4cccs4)c23)CC1	WT yeast gro inh 65
COc1ccccc1C1CC(c2cccs2)=Nc2ccccc2S1 (stereo not given)	none
COc1ccc(CCn2nnnc2C(CC(C)C)N2CCN(c3ncccn3)CC2)cc1OC (stereo not given)	WT yeast gro inh 66
Cc1ccc(C)c(N2CCN(C(=O)C3CCCCN3S(=O)(=O)c3ccc(F)cc3)CC2)c1 (stereo not given)	WT yeast gro inh 64.3
COn1c2c(c3c4nonc4ccc31)CCCC2	none
CCn1nc(C)c(NC(=O)Nc2cccc(Cl)c2Cl)c1C	Arbovirus inh 32
S=C(NCc1ccccc1)N1CCn2cccc2C1c1cccnc1 (stereo not given)	Arbovirus inh 34
O=C(c1cnn2c(C(F)F)cc(-c3ccccc3)nc12)N1CCc2ccccc2C1	WT yeast gro inh 77.9
COc1cccc(OC)c1OCCCOc1ccc(C)cc1Br	WT yeast gro inh 66.8
Cc1ccc(-n2sc3ccccc3c2=O)cc1S(=O)(=O)N1CCCCC1	WT yeast gro inh 94.2
Cc1ccc(S(=O)(=O)Nc2ccc(-c3csc(-c4ccccc4)n3)cc2)cc1	none
CCN(CC)C(=O)/C=C/c1ccc(OC)c(S(=O)(=O)N2CCCCC2)c1	none
CCCCC(=O)Nc1cc(C(=O)NCCc2ccccc2)ccc1Cl	none
COc1ccc(NC(=O)C(C)N2C(=O)c3ccccc3C2=O)cc1S(=O)(=O)N1CCOCC1 (stereo not given)	none
CCn1ncc2c(OCc3ccc(C#N)cc3)cc(C)nc21	none
CC(C)CC1NC(=O)N(CC(=O)NC2CCCc3ccccc32)C1=O (stereo not given)	none
O=C(c1cc(C2CC2)nc2ccc(Br)cc12)N1N=C(C(F)F)CC1(O)C(F)F (stereo not given)	WT yeast gro inh 74
O=C1C(Nc2ccccc2)=C/C(=N/S(=O)(=O)c2cccs2)c2ccccc21	WT yeast gro inh 99
COc1ccccc1-c1c(C)nn2c(N3CCN(Cc4ccccc4)CC3)cc(C)nc12	WT yeast gro inh 85
c1csc(-c2nc3c4ccccc4c4ccccc4c3[nH]2)c1	WT yeast gro inh 80
C=C(C)C1CC=C(C)/C(=N/NC(=O)COc2cccc3ccccc23)C1 (stereo not given)	none
Cc1ccc(-c2csc(NC(=O)C3CC=CCC3C(=O)O)c2C(=O)OC(C)C)cc1 (stereo not given)	Arbovirus inh 47
O=C(CSc1nnc(CCc2ccccc2)n1-c1ccc(Cl)cc1)c1ccccc1	WT yeast gro inh 67
CC(=O)c1coc2ccc(OCCN3CCCCC3)cc12	none
CCN1c2ccccc2-c2nc3ccccc3n2C1c1cccs1 (stereo not given)	WT yeast gro inh 64.4
Fc1ccc(NC(=S)N2CCn3cccc3C2c2cccnc2)cc1 (stereo not given)	none
Oc1nc(Nc2ccc(Cl)cc2Cl)sc1/C=C1\C=Nc2ccccc21	WT yeast gro inh 83
Nc1nc(CSc2n[nH]c(-c3ccccc3)n2)nc(Nc2ccccc2)n1	TNAP inh noacc 90
Cc1ccc(C(=O)Nc2ccc3c(c2)nc2n3CCSC2)cc1	none
Cc1cccn2cc(COc3ccc(-c4ccccc4)cc3)nc12	WT yeast gro inh 80
COCC(C)NC(=O)c1cc(-c2cccc(OC)c2)on1 (stereo not given)	WT yeast gro inh 97
NCCCCCc1nnc(SCC(N)=O)o1	none
COc1ccc(CCNC(=O)c2ccc3ccccc3n2)cc1OC	none
COc1cc2c(cc1NC(=O)C(C)Sc1ccc(C)cc1)oc1ccccc12 (stereo not given)	none
Cc1cc(C)cc(-n2c(C)nc3cc(C(=O)O)ccc32)c1	none
O=C(CNS(=O)(=O)c1ccccc1)N/N=C/c1ccc(O)cc1	none
COc1cccc(C2=Nn3c(nnc3-c3ccccc3O)SC2)c1	none
Cc1ccc(SCC(=O)Nc2ccc(-c3nc4ccccc4[nH]3)cc2)cc1	none
CC1CCC(C(C)C)C(OC(=O)COC(=O)c2ccc(N)cc2)C1 (stereo not given)	none
COc1ccc2ccc3c(c2c1)N=C[C@]1(O3)N(C)c2ccccc2C1(C)C	WT yeast gro inh 75
Cc1ccc(-c2c(C)sc(NC(=O)C3C4CCC(O4)C3C(=O)O)c2C(=O)OC(C)C)cc1 (stereo not given)	none
O=C(CCSc1ccc(Cl)cc1)NC12CC3CC(CC(C3)C1)C2	WT yeast gro inh 83
CC1Cc2ccccc2N1C(=O)Cn1c(=O)cc(O)c2ccccc21 (stereo not given)	WT yeast gro inh 97
Oc1cc2c(cc1O)[C@@H](c1ccccc1)CNCC2	TNAP inh noacc 66
Cc1ccc(NC(=S)Nc2cccc3cnccc23)c(C)c1	WT yeast gro inh 69
CCCCOc1ccc(C(=O)N2CCCCCC2)cc1	none
Cc1ccc(-c2cc(-c3ccccc3Cl)[nH]n2)c(O)c1	WT yeast gro inh 69
COc1ccc(NC(=S)NCc2ccc3c(c2)OCO3)cc1	none
CCOC(=O)c1cnc(SCc2nc(N)nc(Nc3ccc(C)cc3)n2)nc1N	Arbovirus inh 44
Nc1ccccc1Nc1cc(-c2ccccc2)nn1-c1cccc(Cl)c1	WT yeast gro inh 68
CC(=O)OC[C@H]1O[C@@H](n2ncc(=O)[nH]c2=O)[C@H](OC(C)=O)[C@@H]1OC(C)=O	Arbovirus inh 60
N=C(N)SCc1cn(-c2ccccc2)nc1-c1ccc(Br)cc1	WT yeast gro inh 85
NC(=O)c1c(NC(=O)c2cccs2)sc2c1CCCCCC2	none
